In article PMC3458564 (Nucleic Acids Research, 2012):
Where a name gives a salt, the structure may show the parent alone.

Assays:
[1] = tested on: HCV RLuc replicon in Huh7.5 cells; assay: HCV Renilla luciferase subgenomic replicon assay; assay type: cell-based; conditions: Hepatitis C virus, Huh7.5, 72 h, read-out: HCV replicon IC50 ± SD
E. coli SSB = E. coli SSB (Escherichia coli, UniProt P0AGE0); assay: Escherichia coli SSB FP assay; assay type: binding
HCV NS3h [2] = target: T1, HCV NS3h (Hepatitis C virus genotype 1b, UniProt Q9WMX2); assay: NS3h molecular beacon-based helicase assay; assay type: biochemical; conditions: for IC50: n=3
HCV NS3h [3] = target: T1, HCV NS3h; assay: biochemical; assay type: binding; conditions: for Cy5-dT15-NS3h Binding % Inhibition (LOPAC screen): LOPAC samples at 100 µM, 100 µM
[4] = Cell Titer-Glo cell viability assay; assay type: cell-based; conditions: human, Huh-7.5 cells
In short: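 Huh-7.5 cells carrying a stable HCV Renilla luciferase replicon, seeded at 10 000 cells/well, attached 4–5 h in DMEM with 10% FBS, glutamine, penicillin/streptomycin and non-essential amino acids. Test compound added in DMSO (0.5% final). Incubated 72 h at 37°C, 5% CO2. Cells washed, lysed by shaking in medium plus CellTiter-Glo, 30 min at 23°C. Luminescence read 1 s, normalized to DMSO-only. Triplicates.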

NS3h = target: T2, NS3h (Hepatitis C virus genotype 1b, UniProt Q9WMX2); assay: NS3h ATP hydrolysis; assay type: biochemical; conditions: preliminary
T2 sequence (Q9WMX2 1193-1657 limits assumed): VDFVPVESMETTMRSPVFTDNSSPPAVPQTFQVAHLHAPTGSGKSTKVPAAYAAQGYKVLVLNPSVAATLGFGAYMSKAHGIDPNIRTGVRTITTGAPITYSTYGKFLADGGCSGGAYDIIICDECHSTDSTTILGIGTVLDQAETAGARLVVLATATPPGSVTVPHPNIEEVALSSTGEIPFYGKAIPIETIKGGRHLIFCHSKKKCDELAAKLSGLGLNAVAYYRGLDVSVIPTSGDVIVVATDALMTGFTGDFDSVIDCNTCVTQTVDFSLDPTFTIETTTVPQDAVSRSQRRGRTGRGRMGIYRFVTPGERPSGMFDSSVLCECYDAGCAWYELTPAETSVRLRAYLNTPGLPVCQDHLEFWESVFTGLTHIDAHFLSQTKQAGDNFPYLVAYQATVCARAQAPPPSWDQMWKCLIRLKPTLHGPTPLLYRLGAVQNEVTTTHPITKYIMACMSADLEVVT

SSB = SSB (Escherichia coli, UniProt P0AGE0 1-178); assay: fluorescence polarization
[5] = NS3h helicase assays DNA IC50 ± SD, DNA substrate
[6] = NS3h helicase assays RNA IC50 ± SD, RNA substrate

Chain of E. coli SSB (P0AGE0 2-178 limits assumed): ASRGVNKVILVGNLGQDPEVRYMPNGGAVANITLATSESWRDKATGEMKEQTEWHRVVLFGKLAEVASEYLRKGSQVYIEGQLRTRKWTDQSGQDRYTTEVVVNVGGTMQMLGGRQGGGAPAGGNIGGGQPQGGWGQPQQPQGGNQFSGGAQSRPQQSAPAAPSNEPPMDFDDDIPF
Chain of SSB (P0AGE0 whole entry): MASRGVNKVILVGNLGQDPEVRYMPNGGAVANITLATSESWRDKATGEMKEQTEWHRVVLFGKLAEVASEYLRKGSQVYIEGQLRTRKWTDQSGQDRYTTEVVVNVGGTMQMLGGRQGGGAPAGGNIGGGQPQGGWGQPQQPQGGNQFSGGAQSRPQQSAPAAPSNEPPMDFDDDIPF

O=C(O)C1=CC(=C(c2ccc(O)c(C(=O)O)c2)c2ccc(O)c(C(=O)O)c2)C=CC1=O [ATA, aurintricarboxylic acid] gave an IC50 [1] of 98 ± 30 µM, an IC50 (E. coli SSB) of 1 ± 0.1 µM and an IC50 (HCV NS3h [2]; [5]) of 0.6 ± 0.1 µM. The IC50 (HCV NS3h [2]; [6]) was 0.8 ± 0.2 µM, the IC50 (HCV NS3h [3]) was 1.4 ± 0.1 µM and the “Cy5-dT15-NS3h Binding % Inhibition (LOPAC screen)” value (HCV NS3h [3]) was “more than 60%”. For the same molecule, the CC50 at 72 h [4] was greater than 100 µM and the “ability of NS3h to cleave ATP in the absence of DNA or RNA” value (NS3h) was “inhibits”.

For CN1CCN(c2ccc3[nH]c(-c4ccc5[nH]c(-c6ccc(O)cc6)nc5c4)nc3c2)CC1 [H33258], the “effect on FP-based NS3h binding assay” value (HCV NS3h [3]) was “increased polarization”.

With CCCN(CCCN(C)C)c1cc(/C=C2/Sc3ccccc3N2C)c2ccccc2[n+]1-c1ccccc1 [SYBR green I] the “effect on MBHA” value (HCV NS3h [2]) was “inhibit”.

Cc1ccc(C(=O)Nc2ccc(S(=O)(=O)O)c3cc(S(=O)(=O)O)cc(S(=O)(=O)O)c23)cc1NC(=O)c1cccc(NC(=O)Nc2cccc(C(=O)Nc3cc(C(=O)Nc4ccc(S(=O)(=O)O)c5cc(S(=O)(=O)O)cc(S(=O)(=O)O)c45)ccc3C)c2)c1 [Suramin, suramin sodium salt] showed an IC50 [1] of 38 ± 9.3 µM, an IC50 (E. coli SSB) of 0.3 µM and an IC50 (HCV NS3h [2]; [5]) of 3.7 ± 0.7 µM. For the same molecule, the IC50 (HCV NS3h [2]; [6]) was 8.9 ± 2 µM, the IC50 (HCV NS3h [3]) was 3.6 ± 0.3 µM and the “Cy5-dT15-NS3h Binding % Inhibition (LOPAC screen)” value (HCV NS3h [3]) was “more than 60%”. For the same molecule, the CC50 at 72 h [4] was greater than 50 µM.

For CN1/C(=C/C=C/c2cc[n+](CCC[N+](C)(C)C)c3ccccc23)Sc2ccccc21.[I-].[I-] [TO-PRO3], the “effect on FP-based NS3h binding assay” value (HCV NS3h [3]) was “increased polarization”.

With CC(=O)NCC(=O)O.CC(=O)NCC(=O)O.N=C(N)c1ccc(N=NNc2ccc(C(=N)N)cc2)cc1 [berenil] the “effect on MBHA” value (HCV NS3h [2]) was “inhibit”.

In the case of Cn1cc(NC(=O)c2cc(NC(=O)CN=C(N)N)cn2C)cc1C(=O)NCCC(=N)N [netropsin], the “effect on MBHA” value (HCV NS3h [2]) is reported as “inhibit”.

With Nc1ccc2cc3ccc(N)cc3nc2c1 [proflavin] the “effect on MBHA” value (HCV NS3h [2]) was “inhibit”.

For Nc1ncnc2c1ncn2[C@@H]1O[C@H](COP(=O)(O)CP(=O)(O)OP(=O)([O-])[O-])[C@H](O)C1O.[Li+].[Li+] (stereo partly drawn) [α,β-methylene ATP, alpha,beta-Methylene adenosine 5'-triphosphate dilithium], the “effect on FP-based NS3h binding assay” value (HCV NS3h [3]) was “did not inhibit”.

B1: Cy5-dT15 (ssDNA)
DNA: TTTTTTTTTTTTTTT
In the case of B1, the “apparent K (half saturation)” value (SSB) is reported as 9.6 ± 2 nM.
